GPR7 antagonist: GPR7 receptor antagonists, primary screen, cell-based, fluorescence, single concentration | Neuropeptides B/W receptor type 1 (Homo sapiens), P48145 | GPR7-expressing cells, fluorescence antagonist assay | inhibition, % at 4.4 µM | 290,000 compounds, 1.1% hits | AID 1861, 2009; in the data active means inhibition above about 16%, passing the limit was not always enough;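 further: cells stimulated with the agonist NPW; 0% = agonist with vehicle and 100% = vehicle without agonist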
MPTP block: mitochondrial permeability transition pore inhibitors, primary screen, biochemical, isolated mouse mitochondria, absorbance. 360,000 compounds, 1.4% hits. Ca2+ swelling absorbance, 30 min. inhibition, % at 10 µM;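 active means inhibition of 50% or more, scaled per plate between neutral and stimulator controls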;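 further: 0% = DMSO wells given calcium and 100% = 1 mM EGTA wells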
DAGLB inhibitor: DAGLB lipase inhibitors, primary screen, biochemical, fluorescence, HTS. Diacylglycerol lipase-beta (Homo sapiens), Q8NCG7. HEK293T DAGLB membrane lysate, EnzChek fluorogenic substrate. 340,000 compounds, 0.059% hits. inhibition, % at 5.17 µM; in the data active means inhibition above about 34%;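 further: 0% = enzyme with vehicle and 100% = wells lacking enzyme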
TAAR1 ag: human TAAR1 agonists, primary screen, Fluo-8 calcium fluorescence, CHO RD-HGA16 cells | Trace amine-associated receptor 1 (Homo sapiens), Q96RJ0 | vehicle wells 0%, saturating PEA agonist 100% | activation, % at 3 µM | 360,000 compounds, 0.99% hits | AID 624467, 2012;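 active means activation above the mean activation of all test compounds in the run plus 3 SD, cut at about 38% in these data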
Target sequence (Q96RJ0 whole entry, looked up): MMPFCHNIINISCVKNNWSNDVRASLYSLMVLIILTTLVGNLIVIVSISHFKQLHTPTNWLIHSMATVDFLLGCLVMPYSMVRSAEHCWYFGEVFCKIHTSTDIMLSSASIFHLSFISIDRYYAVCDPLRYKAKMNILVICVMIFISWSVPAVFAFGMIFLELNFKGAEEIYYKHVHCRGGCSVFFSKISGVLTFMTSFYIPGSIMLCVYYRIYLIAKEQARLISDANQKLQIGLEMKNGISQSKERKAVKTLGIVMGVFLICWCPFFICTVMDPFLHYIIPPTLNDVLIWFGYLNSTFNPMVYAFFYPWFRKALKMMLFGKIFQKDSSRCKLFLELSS
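System: CHO RD-HGA16 cells carrying human TAAR1 plus Gα16; Incubation: 17-24 h seeding, 75 min 37 °C dye, 30 min RT; Measured by: Fluo-8 fluorescence, 5 s baseline then 140 s kinetic read; Control set: DMSO and PEA EC100; Replication: single well for each compound.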
TAAR1 antag: human TAAR1 antagonists, primary screen, Fluo-8 calcium fluorescence, CHO RD-HGA16 cells; antagonist; 360,000 compounds, 1.5% hits; inhibition, % at 3 µM; AID 624466, 2012; Trace amine-associated receptor 1 (Homo sapiens), Q96RJ0;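 active means inhibition above a per-plate cutoff, the mean inhibition of test compounds on that plate plus 3 SD, cut at about 49% in these data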;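 further: 0% = DMSO plus EC80 beta-PEA response and 100% = DMSO alone without agonist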
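Material: CHO RD-HGA16 cells bearing hTAAR1; compound dosing: one-point dosing, 3 µM nominal final; schedule: dye loading 75 min at 37 °C, then 30 min room temperature; measured by: calcium fluorescence with Fluo-8; control set: vehicle and agonist controls; replication: n of 1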
MPTP counter: fluorescence retest of MPTP screen hits in isolated mitochondria, single concentration; shares compounds with MPTP block; membrane potential, Rhodamine 123 fluorescence; inhibition, % at 10 µM; 5,000 compounds, 78% hits; AID 624504, 2012; in the data active means inhibition above about 22%;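 further: 0% = DMSO vehicle and 100% = positive control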
MPTP abs DR: mitochondrial permeability transition pore inhibitors, dose response, biochemical, absorbance, uHTS hits. IC50, µM. isolated mitochondria swelling. shares compounds with MPTP block. 780 compounds, 58% hits; in the data active means IC50 below about 20 µM
MPTP cs DR: fluorescent counter-screen in isolated mitochondria, dose response, counter-screen for MPTP inhibitor project, biochemical, fluorescence, uHTS hits. shares compounds with MPTP block. isolated mitochondria counterscreen, fluorescence read-out. IC50, µM. 780 compounds, 49% hits. AID 651564, 2012; in the data active means IC50 below about 80 µM
The depositor's hits bear a star; / = no result shown; ! = not active in a repeat. Shown are actives, neighbours in structure and some others; about 4% of the full set was active somewhere.

SMILES	GPR7 antagonist	MPTP block	DAGLB inhibitor	TAAR1 ag	TAAR1 antag	MPTP counter	others
CC(=O)c1ccc(N2CCN(c3ccccc3O)CC2)c([N+](=O)[O-])c1	10	85*	1	16	51*	81*
CN(C(=O)c1ccccc1)C1c2c(ccc3ccccc23)OCC1CO (stereo unspecified)	0	-1	-13	5	-2	/
COc1ccc(CNC(=O)CCNC(=O)C2CCN(S(=O)(=O)c3ccc(OC)cc3)CC2)cc1	/	0	-3	2	-11	/
C[C@@H]1ON(C)[C@H]2C[C@H]3c4[nH]c5c(-c6cccc(Cl)c6)cccc5c4CCN3C(=O)[C@@H]12	/	/	/	3	6	/
c1ccc(CN2CCC(Nc3nc(-c4ccccc4)nc4ccccc34)CC2)cc1	15	106*	-5	19	-6	-5
S=C(Nc1ccc(Cl)cc1)Nc1cccc2cnccc12	-14	102*	2	14	2	93*
CNc1cncc(-c2cccc(O)c2)n1	/	0	/	3	4	/
COc1ccc(NC(=O)c2cc(-c3cc(C)cc(C)c3O)n[nH]2)cc1Cl	2	95*	0	10	8	63*
N#CC(=C1C=C(Br)C(=NO)C=C1Cl)c1cccc2ccccc12	/	76*	-8	0	-21	57*
O=C1c2cccc3cccc(c23)C(=O)N1CC1CCN(CC(O)COCc2ccc3c(c2)OCO3)CC1 (stereo unspecified)	-5	56*	-1	10	-6	5	MPTP abs DR=9.6*;MPTP cs DR=26*
CCCCNc1nc(NCc2ccccc2)nc2ccccc12	/	78*	/	78*	92*	118*
O=S(=O)(c1ccc(-c2csc(Nc3ccc(Br)cc3)n2)cc1)N1CCCC1	-2	60*	-2	2	-7	56*
Cc1csc2ncnc(NC3CCN(Cc4ccccc4)CC3)c12	15	92*	1	2	17	87*
Cn1c(=O)c2c(SCC(=O)N3CCCc4ccccc43)nc(CC(C)(C)C)nc2n(C)c1=O	-5	62*	-3	/	/	-7
COc1ccc(NS(=O)(=O)c2ccc(N3CCOCC3)c(NC(=O)C(C)C)c2)cc1	4	76*	1	2	-20	55*
Cc1nc2ccccn2c1C(=O)NNS(=O)(=O)c1ccc(C(C)(C)C)cc1	-1	76*	3	31	32	72*
CCCCn1c(NC(=O)c2ccco2)c(S(=O)(=O)c2ccc(C)cc2)c2nc3ccccc3nc21	-7	22	5	6	-1	/
COc1ccc(NC(=O)COC(=O)CCC2CCCC2)c(OC)c1	/	-1	-6	-2	5	/
O=S(=O)(c1ccc(F)c(F)c1F)N1CCN(c2ncnc3sccc23)CC1	/	68*	0	6	23	87*
COc1ccc(-c2nn(-c3ccccc3)cc2/C=N/N=C(N)N)cc1OC	-12	89*	1	0	27	-31
O=[N+]([O-])c1ccc(N/N=C\c2ccccc2OCc2ccccc2)cc1	8	97*	0	7	23	76*
CCCn1c(C)c(CC(=O)Nc2ccc(N(C)c3ccccn3)cc2)c2ccccc21	/	/	/	-3	4	/
COc1ccc(CCNC(=O)CSc2nc3ccsc3c(=O)n2Cc2ccccn2)cc1OC	/	-2	-2	1	-19	/
FC(F)(F)c1ccc(-c2cccc3c2C2CC3CCN2Cc2ccc3c(c2)OCO3)cc1 (stereo unspecified)	/	1	/	1	-47	/
